The values that follow come from ChEMBL document CHEMBL1938233, “2-Oxo-N-aryl-1,2,3,4-tetrahydroquinoline-6-sulfonamides as activators of the tumor cell specific M2 isoform of pyruvate kinase” (Bioorg Med Chem Lett, 2011).

The structures appear in SMILES notation. Active and inactive are the calls of the source. The rule behind the calls is not given here. Where only a bound is given, the exact number is not on record here.

As usually defined, the Emax is the greatest response seen or fitted, relative to the assay's reference. By EC50 is commonly meant the concentration needed to bring the measured effect to its halfway point.

The target in one test is T1, Pyruvate kinase PKM (Homo sapiens, UniProt P14618). The experiment in a line: Activation of human PKM2 assessed as ATP product formation at 57 µM after 1 hr by luminescent pyruvate kinase-luciferase coupled assay.
Target sequence in this assay (P14618 2-531 limits assumed): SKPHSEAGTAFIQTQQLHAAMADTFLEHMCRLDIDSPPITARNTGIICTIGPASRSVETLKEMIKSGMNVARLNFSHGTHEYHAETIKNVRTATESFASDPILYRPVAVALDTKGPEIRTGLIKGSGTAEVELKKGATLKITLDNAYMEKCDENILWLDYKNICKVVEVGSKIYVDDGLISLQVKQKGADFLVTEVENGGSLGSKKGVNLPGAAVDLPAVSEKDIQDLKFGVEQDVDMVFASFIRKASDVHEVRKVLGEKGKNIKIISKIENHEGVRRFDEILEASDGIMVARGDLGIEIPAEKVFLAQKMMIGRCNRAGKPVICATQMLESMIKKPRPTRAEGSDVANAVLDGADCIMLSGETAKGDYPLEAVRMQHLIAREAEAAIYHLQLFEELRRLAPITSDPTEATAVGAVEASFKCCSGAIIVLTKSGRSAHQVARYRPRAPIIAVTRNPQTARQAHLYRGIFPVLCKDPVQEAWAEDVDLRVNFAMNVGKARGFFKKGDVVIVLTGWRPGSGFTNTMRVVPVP
Take `Cc1ccc(NS(=O)(=O)c2ccc3c(c2)CC(=O)N3C)cc1C`: the Emax was determined as 119%.
Regarding `Cc1ccc(NS(=O)(=O)c2cc3c(cc2NCCO)NC(=O)CC3)cc1C`, the maximum response (Emax) stood at 132%.
Turning to `CC(=O)N1CCc2cc(S(=O)(=O)Nc3ccc(C)c(C)c3)ccc21`, the maximal response (Emax) worked out at 96%.
In the case of `Cc1ccc(NS(=O)(=O)c2cc3c(cc2NC(C)C)NC(=O)CC3)cc1C`, the maximal response (Emax) was determined as 123%.
Same read-out and setting: then `CC(=O)N1CCCc2cc(S(=O)(=O)Nc3ccc(C)c(C)c3)ccc21`, with 76%; and `Cc1ccc(NS(=O)(=O)c2ccc3c(c2)N(C)CCO3)cc1C`, with 81%; and `Cc1ccc(NS(=O)(=O)c2ccc(F)cc2)cc1C`, with “inactive”.
For the molecule `Cc1ccc(NS(=O)(=O)c2cccc(Cl)c2)cc1C`, the maximal effect (Emax) came out at 71%.
Same read-out and setting: then `Cc1ccc(NS(=O)(=O)c2cccc(C(=O)O)c2)cc1C`, with “inactive”; and `Cc1ccc(NS(=O)(=O)c2cc3c(cc2N(C)C)CCC(=O)N3)cc1C`, with 106%.
As for `Cc1ccc(NS(=O)(=O)c2cc3c(cc2Cl)CCC(=O)N3)cc1C`, the Emax worked out at 92%.
With `Cc1ccc(NS(=O)(=O)c2cc3c(cc2Br)CCC(=O)N3)cc1Cl`, the Emax came out at 51%.
On to `CCN(CC)c1cc2c(cc1S(=O)(=O)Nc1ccc(C)c(C)c1)CCC(=O)N2`, for which the maximum response (Emax) amounted to 106%.
On the same count and under the same terms, then `Cc1ccc(NS(=O)(=O)c2cc3c(cc2N2CCC(N(C)C)C2)NC(=O)CC3)cc1C` (racemic), with “inactive”; and `Cc1ccc(NS(=O)(=O)c2cc3c(cc2Cl)NC(=O)CO3)cc1C`, with 80%; and `Cc1ccc(NS(=O)(=O)c2cc3c(cc2Br)CCC(=O)N3)cc1C`, with 52%.
Take `Cc1ccc(NS(=O)(=O)c2ccc3c(ccn3C)c2)cc1C`: the maximal response (Emax) came to 47%.
As to `Cc1cc(NS(=O)(=O)c2cc3c(cc2F)NC(=O)CC3)ccc1F`, the Emax came out at 92%.
In the case of `COc1ccc(S(=O)(=O)Nc2ccc(C)c(C)c2)cc1`, the Emax was 53%.
Regarding `Cc1cc(NS(=O)(=O)c2cc3c(cc2N[C@@H](C)CO)NC(=O)CC3)ccc1F`, the Emax came to 95%.
Turning to `Cc1ccc(NS(=O)(=O)c2ccc3c(c2)CC(=O)N3)cc1C`, the maximum response (Emax) came to 57%.
Consider `Cc1ccc(NS(=O)(=O)c2cc3c(cc2N[C@@H](C)CO)CCC(=O)N3)cc1Cl`, for which the Emax stood at 54%.
As to `CC(=O)Nc1cccc(S(=O)(=O)Nc2ccc(C)c(C)c2)c1`, the Emax amounted to 58%.
As for `Cc1ccc(NS(=O)(=O)c2ccc(N3CCCC3=O)cc2)cc1C`, the maximal effect (Emax) was 60%.
`Cc1ccc(NS(=O)(=O)c2ccc3c(c2)CCC(C)(C)O3)cc1C`: the Emax came out at 62%.
The same measure, in the same setting: then `Cc1ccc(NS(=O)(=O)c2cc3c(cc2-c2ccccc2)NC(=O)CO3)cc1C`, with “inactive”.
On to `Cc1ccc(NS(=O)(=O)c2ccc3[nH]c(=O)[nH]c3c2)cc1C`, for which the Emax entry is “inactive”.
For the molecule `Cc1ccc(NS(=O)(=O)c2cc3c(cc2C)NC(=O)CO3)cc1C`, the maximum response (Emax) amounted to 111%.
In the case of `Cc1ccc(NS(=O)(=O)c2ccc3c(c2)oc(=O)n3C)cc1C`, the maximal effect (Emax) stood at 95%.
In the case of `CC(=O)Nc1ccc(S(=O)(=O)Nc2ccc(C)c(C)c2)cc1`, the maximal effect (Emax) is < 40%.
For the molecule `Cc1ccc(NS(=O)(=O)c2ccc3ccccc3c2)cc1C`, the Emax was found to be 69%.
Regarding `Cc1ccc(NS(=O)(=O)c2cc3c(cc2NCC(C)(C)O)NC(=O)CC3)cc1C`, the Emax amounted to 83%.
On to `Cc1ccc(NS(=O)(=O)c2cc3c(cc2N[C@H](C)CO)NC(=O)CC3)cc1C`, for which the maximum response (Emax) came to 108%.
As for `Cc1ccc(NS(=O)(=O)c2cc3c(cc2/C=C/c2ccccc2)NC(=O)CO3)cc1C`, the Emax result is “inactive”.
On the same count and under the same terms, then `Cc1ccc(NS(=O)(=O)c2ccc3c(c2)CCCC(=O)N3)cc1C`, with 88%.
In the case of `Cc1ccc(NS(=O)(=O)c2ccc3c(c2)NC(=O)CO3)cc1C`, the Emax was 81%.
On the same count and under the same terms, then `Cc1cc(NS(=O)(=O)c2cc3c(cc2F)NC(=O)CC3)ccc1Cl`, with 93%; and `Cc1ccc(NS(=O)(=O)c2cc3c(cc2N2CCCCC2)NC(=O)CC3)cc1C`, with 47%.
In the case of `Cc1ccc(NS(=O)(=O)c2cc3c(cc2N[C@@H](C)CO)NC(=O)CC3)cc1C`, the maximum response (Emax) was determined as 116%.
`Cc1ccc(NS(=O)(=O)c2cc3c(cc2N2CCCC2)NC(=O)CC3)cc1C`: the maximum response (Emax) is 123%.
On to `Cc1ccc(NS(=O)(=O)c2cc3c(cc2Cl)CCC(=O)N3)cc1Cl`, for which the Emax came to 109%.

The target of the next test is T1, Pyruvate kinase PKM. In words: Activation of human PKM2 assessed as ATP product formation after 1 hr by luminescent pyruvate kinase-luciferase coupled assay. In outline:
(§1)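 Luminescent pyruvate kinase–luciferase coupled assay. AC50 is the mean of three separate experiments. Maximum response is % activation at 57 μM compound, normalized as described in the supporting information.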
For the molecule `Cc1cccc(NS(=O)(=O)c2ccc3c(c2)CCC(=O)N3)c1`, the EC50 was 0.25 µM.
In the case of `O=C1CCc2cc(S(=O)(=O)Nc3ccc(F)c(Cl)c3)ccc2N1`, the EC50 stood at 0.29 µM.
Turning to `Cc1ccc(NS(=O)(=O)c2cc3c(cc2Br)CCC(=O)N3)cc1Cl`, the concentration for a half-maximal effect (EC50) stood at 7.43 µM.
Consider `Cc1ccc(NS(=O)(=O)c2cc(N[C@@H](C)CO)cc3c2NC(=O)CC3)cc1C`, for which the outcome was inactive.
With `Cc1ccc(NS(=O)(=O)c2cc(N[C@@H](C)CO)cc3c2NC(=O)CC3)cc1Cl`, the outcome was inactive.
For the molecule `Cc1ccc(NS(=O)(=O)c2cc3c(cc2Br)CCC(=O)N3)cc1C`, the EC50 stood at 6.6 µM.
As for `Cc1ccc(NS(=O)(=O)c2ccc3c(ccn3C)c2)cc1C`, the EC50 is 19.9 µM.
`Cc1ccc(NS(=O)(=O)c2cc(Br)cc3c2NC(=O)CC3)cc1C`: the result was inactive.
With `Cc1ccc(NS(=O)(=O)c2cc3c(cc2N[C@H](C)CO)NC(=O)CC3)cc1C`, the half-maximal effective concentration (EC50) is 0.88 µM.
As for `COc1cccc(Cn2ncc3c4sc([S+](C)[O-])cc4n(C)c3c2=O)c1` (centres undefined), the 50% effective concentration (EC50) worked out at 0.073 µM.
In the case of `Cc1ccc(NS(=O)(=O)c2cc(Br)cc3c2NC(=O)CC3)cc1Cl`, the result was inactive.
Consider `Cc1ccc(NS(=O)(=O)c2cc3c(cc2N[C@@H](C)CO)NC(=O)CC3)cc1C`, for which the concentration giving a half-maximal response (EC50) was determined as 0.17 µM.

Another test has as its target T1, Pyruvate kinase PKM. In words: Activation of human PKM2 assessed as ATP product formation at 57 uM after 1 hr by luminescent pyruvate-kinase luciferase coupled assay. In outline: as §1
Target sequence in this assay (P14618 2-531 limits assumed): as above
With `Cc1ccc(NS(=O)(=O)c2ccc3c(c2)CCC(=O)N3)cc1`, the Emax turned out to be 102%.
With `COc1cccc(NS(=O)(=O)c2ccc3c(c2)CCC(=O)N3)c1`, the maximal effect (Emax) came out at 115%.
`Cc1ccccc1NS(=O)(=O)c1ccc2c(c1)CCC(=O)N2`: the Emax was 94%.
`Cc1cccc(NS(=O)(=O)c2ccc3c(c2)CCC(=O)N3)c1`: the Emax came out at 101%.
Still for that read-out and setting: then `O=C1CCc2cc(S(=O)(=O)Nc3ccc(F)c(Cl)c3)ccc2N1`, with 123%.
For `COc1ccc(NS(=O)(=O)c2ccc3c(c2)CCC(=O)N3)cc1`, the maximum response (Emax) was 85%.
For `O=C1CCc2cc(S(=O)(=O)Nc3ccc4c(c3)CCC4)ccc2N1`, the Emax is 73%.
For `Cc1cc(NS(=O)(=O)c2ccc3c(c2)CCC(=O)N3)ccc1Cl`, the Emax worked out at 121%.
In the case of `Cc1cc(NS(=O)(=O)c2ccc3c(c2)CCC(=O)N3)ccc1F`, the maximum response (Emax) was 128%.
As to `O=C1CCc2cc(S(=O)(=O)Nc3cccc(C(F)(F)F)c3)ccc2N1`, the maximal effect (Emax) turned out to be 109%.
Take `O=C1CCc2cc(S(=O)(=O)Nc3cccnc3)ccc2N1`: the Emax entry was “inactive”.
On to `O=C1CCc2cc(S(=O)(=O)Nc3ccc(F)cc3)ccc2N1`, for which the maximal response (Emax) was determined as 84%.
With `O=C1CCc2cc(S(=O)(=O)Nc3ccc(Cl)cc3)ccc2N1`, the Emax was found to be 106%.
In the case of `O=C1CCc2cc(S(=O)(=O)Nc3ccc4c(c3)OCCO4)ccc2N1`, the Emax was determined as 100%.
`O=C1CCc2cc(S(=O)(=O)Nc3ccc4ccccc4c3)ccc2N1`: the Emax is 121%.
As for `O=C1CCc2cc(S(=O)(=O)Nc3ccc(Cl)c(Cl)c3)ccc2N1`, the maximal response (Emax) was found to be 95%.
Take `Cc1ccc(NS(=O)(=O)c2ccc3c(c2)CCC(=O)N3)cc1F`: the Emax is 138%.
As for `O=C1CCc2cc(S(=O)(=O)Nc3ccc4ncccc4c3)ccc2N1`, the Emax result is “inactive”.
For the molecule `O=C1CCc2cc(S(=O)(=O)Nc3ccccc3F)ccc2N1`, the Emax was 95%.
Consider `O=C1CCc2cc(S(=O)(=O)Nc3ccncc3)ccc2N1`, for which the Emax entry is “inactive”.
On to `O=C1CCc2cc(S(=O)(=O)Nc3cccc(-c4ccccc4)c3)ccc2N1`, for which the Emax entry was “inactive”.
